Source: ChEMBL document CHEMBL1156686, “Xanthine oxidase-activated prodrugs of thymidine phosphorylase inhibitors” (Eur J Med Chem, 2008)

Substrate: O=c1[nH]c(=O)n([C@H]2C[C@H](O)[C@@H](CO)O2)cc1[N+](=O)[O-]
Assay: Activity of Escherichia coli thymidine phosphorylase
Outline: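 Recombinant E. coli TP (0.00883 U per 0.2 ml) added to start a continuous spectrophotometric assay. Mix: 0.13 mM 5-nitro-2'-deoxyuridine substrate in 0.1 M potassium phosphate, pH 7.4, 25 °C, read at 355 nm in a microplate. Initial velocity compared with the mean of at least two no-inhibitor controls. Where derived, IC50 used at least five concentrations spanning the value.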

B1: Thymidine phosphorylase (Escherichia coli K-12), P07650 (protein)
chain: MFLAQEIIRKKRDGHALSDEEIRFFINGIRDNTISEGQIAALAMTIFFHDMTMPERVSLTMAMRDSGTVLDWKSLHLNGPIVDKHSTGGVGDVTSLMLGPMVAACGGYIPMISGRGLGHTGGTLDKLESIPGFDIFPDDNRFREIIKDVGVAIIGQTSSLAPADKRFYATRDITATVDSIPLITASILAKKLAEGLDALVMDVKVGSGAFMPTYELSEALAEAIVGVANGAGVRTTALLTDMNQVLASSAGNAVEVREAVQFLTGEYRNPRLFDVTMALCVEMLISGKLAKDDAEARAKLQAVLDNGKAAEVFGRMVAAQKGPTDFVENYAKYLPTAMLTKAVYADTEGFVSEMDTRALGMAVVAMGGGRRQASDTIDYSVGFTDMARLGDQVDGQRPLAVIHAKDENNWQEAAKAVKAAIKLADKAPESTPTVYRRISE
Question: For B1, which kcat is on record?
Answer: 20 s⁻¹
